Each structure is given as a SMILES string. Calls of active or inactive are those of the source. The calls are words filed in the database; no cut-off is given here.

Here are results for 1 molecule from ChEMBL document CHEMBL4304819, “Natural product pectolinarigenin exhibits potent anti-metastatic activity in colorectal carcinoma cells in vitro and in vivo” (2019).

For assay [1], the system named is CT26. Kind of assay: Induction of apoptosis in mouse CT26 cells assessed as early apoptotic cells at 20 uM after 48 hrs by Annexin V-FITC/propidium iodide staining-based flow cytometric analysis (reference value: 2.84 %). It counts as functional. The procedure, abridged:
(§1)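 CT26 cells seeded at 1–2 × 10^5 per well in six-well plates for 24 h, then exposed to PEC (0–40 μM) for 24 or 48 h. Cells harvested, washed twice in cold PBS, stained with Annexin V-FITC/PI and read by flow cytometry. Early apoptotic = Annexin V+ only; late apoptotic = Annexin V+/PI+. Mean ± SD of three experiments.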
A general note: A flow cytometer gives signals particle by particle.

For assay [2], the system named is SW48. Kind of assay: Inhibition of colony formation in human SW48 cells assessed as reduction in size of colonies up to 40 uM incubated for 24 hrs supplemented with fresh medium containing compound every 3 days for 12 days by crystal violet staining-based microscopic analysis. It counts as functional, cell-based. The essentials: (§2)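 400–800 cells per well seeded in 6-well plates; after 24 h, PEC (0–40 μM) added. Medium with or without compound replaced every three days for 12 days. Colonies washed in cold PBS, fixed in methanol, stained 15 min with 0.5% crystal violet and counted under a microscope. Mean ± SD of three experiments.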

Assay [3] deals with HCT-116. The assay can be described thus: Induction of apoptosis in human HCT116 cells assessed as necrotic cells at 10 uM after 48 hrs by Annexin V-FITC/propidium iodide staining-based flow cytometric analysis (reference value: 8.24 %). It counts as functional. The procedure, abridged: (§3)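 Cells (1–2 × 10^5 per well) seeded in six-well plates 24 h, treated at 0–40 μM for 24 h or 48 h, harvested, washed twice in cold PBS, stained with Annexin V-FITC/PI and analysed by flow cytometry; early (Annexin V only) and late (Annexin V and PI) apoptotic fractions quantified; three experiments.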

The test system of assay [4] is HCT-116. Kind of assay: Anticlonogenic activity against human HCT116 cells assessed as reduction in colony formation up to 40 uM incubated for 24 hrs supplemented with fresh medium containing compound every 3 days for 12 days by crystal violet staining-based microscopic analysis. It counts as functional, cell-based. The procedure, abridged: (§4)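 Cells seeded at 400–800 per well in 6-well plates; after 24 h, treated with 0–40 μM in fresh medium (with or without compound) replaced every three days for 12 days. Colonies fixed in methanol, stained with 0.5% crystal violet for 15 min and counted by microscope; reported as surviving colonies, mean ± SD of three experiments.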

Assay [5] has as its system HCT-116. The assay can be described thus: Induction of apoptosis in human HCT116 cells assessed as necrotic cells at 20 uM after 48 hrs by Annexin V-FITC/propidium iodide staining-based flow cytometric analysis (reference value: 8.24 %). It counts as functional. The procedure, abridged:
as §3

For assay [6], the system named is CT26. Kind of assay: Antimetastatic activity against ip dosed mouse CT26 cells allografted in Balb/c mouse assessed as reduction in number of tumour nodules administered daily for 14 days starting from 6 days post implantation. It counts as functional, organism-based. The procedure, abridged: (§5)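 Female BALB/c mice (6–8 weeks) injected ip with 5 × 10^5 CT26 cells; from day 6, randomized (eight per group) to ip vehicle, 25 or 50 mg/kg once daily for 14 days. Abdominal circumference and body weight every 3 days; abdominal nodules counted by eye and weighed; spleens assessed; paraffin tumour sections immunostained (Ki-67, MMP-9, p-Stat3) with DAB detection.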

Assay [7] has as its system HCT-116. Kind of assay: Induction of apoptosis in human HCT116 cells assessed as viable cells at 10 uM after 48 hrs by Annexin V-FITC/propidium iodide staining-based flow cytometric analysis (reference value: 86.7 %). It counts as functional. Conditions: HCT-116, 48 h, read-out: Activity. The procedure, abridged: as §3
In assay [8] the test system is SW48. Kind of assay: Anticlonogenic activity against human SW48 cells assessed as reduction in colony formation up to 40 uM incubated for 24 hrs supplemented with fresh medium containing compound every 3 days for 12 days by crystal violet staining-based microscopic analysis. It counts as functional, cell-based. The essentials:
as §4

The test system of assay [9] is CT26. Kind of assay: Induction of apoptosis in mouse CT26 cells assessed as necrotic cells at 40 uM after 48 hrs by Annexin V-FITC/propidium iodide staining-based flow cytometric analysis (reference value: 1.80 %). It counts as functional. The procedure, abridged: as §1
The subject of assay [10] is CT26. The assay can be described thus: Antimigratory activity against mouse CT26 cells assessed as inhibition of cell migration after 48 hrs by crystal violet staining based Boyden-chamber cell migration assay. It counts as functional. The procedure, abridged:
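Boyden chamber, 8 μm pores: 1 × 10^5 cells in serum-free medium above, 10% FBS medium below, compound at various concentrations in both chambers; migration 48 h. Non-migrated cells swabbed off; migrated cells fixed in methanol, stained 0.5% crystal violet 20 min, counted in six random fields under light microscope; expressed as % inhibition versus untreated.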

The subject of assay [11] is CT26. Kind of assay: Induction of apoptosis in mouse CT26 cells assessed as decrease in Bcl-2 protein expression up to 40 uM after 48 hrs by Western blot analysis. It counts as functional, cell-based. The essentials:
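Cells treated 48 h at 0, 10, 20 and 40 μM, washed in cold PBS, lysed in RIPA; protein equalized by Lowry assay, resolved by SDS-PAGE, transferred to PVDF, blocked 1 h at 37 °C, primary antibody overnight at 4 °C, secondary 1 h, ECL detection, densitometry. β-actin loading control.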
On the technique in general: Immunoblotting shows a protein as a band on a membrane.

In assay [12] the test system is CT26. The assay can be described thus: Antiproliferative activity against mouse CT26 cells assessed as inhibition of cell viability up to 40 uM by MTT assay. It counts as functional, cell-based. Conditions: TDE = time-dependent effect. The procedure, abridged: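 Exponentially growing cells (2–6 × 10^3 per well) seeded in 96-well plates for 24 h, then exposed to 0, 2.5, 5, 10, 20, 40 µM for 24, 48 and 72 h. MTT (5 mg/mL stock) added 2–4 h at 37 °C; formazan dissolved in DMSO, absorbance at 570 nm. Three independent experiments.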
Background: Tetrazolium assays rely on reduction of a dye to a coloured formazan, in cell work by metabolically active cells.

For assay [13], the system named is CT26. The assay can be described thus: Induction of apoptosis in mouse CT26 cells assessed as early apoptotic cells at 40 uM after 48 hrs by Annexin V-FITC/propidium iodide staining-based flow cytometric analysis (reference value: 2.84 %). It counts as functional. The essentials: as §1
The subject of assay [14] is CT26. Kind of assay: Antitumor activity against mouse CT26 cells allografted in Balb/c mouse assessed as inhibition of Ki-67 positive cells in tumour tissue at 25 to 50 mg/kg, ip administered daily for 14 days starting from 6 days post implantation by immunohistochemical analysis. It counts as functional, organism-based. The essentials:
as §5

In assay [15] the test system is CT26. Kind of assay: Anticlonogenic activity against mouse CT26 cells assessed as reduction in colony formation up to 40 uM incubated for 24 hrs supplemented with fresh medium containing compound every 3 days for 12 days by crystal violet staining-based microscopic analysis. It counts as functional, cell-based. The procedure, abridged: as §4
Assay [16] relates to HCT-116. The assay can be described thus: Induction of apoptosis in human HCT116 cells assessed as necrotic cells at 40 uM after 48 hrs by Annexin V-FITC/propidium iodide staining-based flow cytometric analysis (reference value: 8.24 %). It counts as functional. The essentials: as §3
The subject of assay [17] is CT26. The assay can be described thus: Induction of apoptosis in mouse CT26 cells assessed as late apoptotic cells at 10 uM after 48 hrs by Annexin V-FITC/propidium iodide staining-based flow cytometric analysis (reference value: 6.49 %). It counts as functional. The essentials:
as §1

The test system of assay [18] is CT26. The assay can be described thus: Induction of apoptosis in mouse CT26 cells assessed as late apoptotic cells at 20 uM after 48 hrs by Annexin V-FITC/propidium iodide staining-based flow cytometric analysis (reference value: 6.49 %). It counts as functional. The essentials: as §1
In assay [19] the test system is HCT-116. The assay can be described thus: Inhibition of colony formation in human HCT116 cells assessed as reduction in number of colonies up to 40 uM incubated for 24 hrs supplemented with fresh medium containing compound every 3 days for 12 days by crystal violet staining-based microscopic analysis. It counts as functional, cell-based. The procedure, abridged:
as §2

Assay [20] relates to HCT-116. The assay can be described thus: Induction of apoptosis in human HCT116 cells assessed as early apoptotic cells at 20 uM after 48 hrs by Annexin V-FITC/propidium iodide staining-based flow cytometric analysis (reference value: 1.23 %). It counts as functional. The procedure, abridged: as §3
The subject of assay [21] is HCT-116. The assay can be described thus: Inhibition of colony formation in human HCT116 cells assessed as reduction in size of colonies up to 40 uM incubated for 24 hrs supplemented with fresh medium containing compound every 3 days for 12 days by crystal violet staining-based microscopic analysis. It counts as functional, cell-based. The procedure, abridged: as §2

Consider `COc1ccc(-c2cc(=O)c3c(O)c(OC)c(O)cc3o2)cc1` [PECTOLINARIGENIN], for which the Activity was 8.14% in the assay on CT26 [1]; 3.98% with HCT-116 [3]; 4.55% with HCT-116 [5]; “Dose-dependent effect” with CT26 [6]; 3.09% with CT26 [9]; 16.2% with CT26 [13]. For the same molecule, the Activity in the assay with HCT-116 [16] was determined as 7.17%; in the assay on CT26 [17] it was 15.5%; in the assay with CT26 [18], 12.4%; with HCT-116 [20], 8.86%. Moreover, the inhibition entry in the assay on SW48 [2], in the assay on HCT-116 [4], in the assay with SW48 [8], with CT26 [14], with CT26 [15] and with HCT-116 [19] was “Active” in each case. In addition, the inhibition entry in the assay with HCT-116 [21] is “Active”. Moreover, in the assay on HCT-116 [7], the viability at 10 µM was 85.1%. The figures for the inhibition result in the assay on CT26 [10] and in the assay with CT26 [12] were “Dose-dependent effect” and “Tde”, respectively. Further, the outcome in the assay on CT26 [11] was Active.
